Assay outcomes from PubChem.
SENP6 block = blocks the human protease SENP6. Recombinant SENP6 catalytic domain, aminoluciferin luminescence. inhibition, % at 10 µM. hit rate 1.8% among 330,000;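 active = inhibition above about 50% at the single tested dose, limit read from the data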
SENP1 inh = SENP1 (human) catalytic domain inhibition. recombinant SENP1 catalytic domain, CyPet-SUMO1-YPet FRET cleavage. Q9P0U3. hit rate 0.21% among 360,000. inhibition, % at 10 µM;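 active = inhibition at least 30% at 10 µM, raw YFP signal under a set limit, fluorescence ratio 0.5 to 1.5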
Target sequence (Q9P0U3 419-644 limits assumed): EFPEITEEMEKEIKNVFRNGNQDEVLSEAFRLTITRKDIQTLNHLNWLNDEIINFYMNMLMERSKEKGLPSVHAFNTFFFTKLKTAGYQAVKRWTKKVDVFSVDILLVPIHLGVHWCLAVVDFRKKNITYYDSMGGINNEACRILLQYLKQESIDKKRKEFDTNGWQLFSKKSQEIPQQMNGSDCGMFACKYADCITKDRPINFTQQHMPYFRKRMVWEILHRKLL
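System: Recombinant human SENP1 catalytic domain, His6-tagged | Incubation: Enzyme reaction for 50 min at room temperature, dark | Medium: Tris pH 8 with BME, BSA, NP40 and catalase | Also added: 25 nM SUMO1 FRET substrate | Compound: 10 µM single point, 0.5% DMSO | Measured by: FRET fluorescence in CFP and YFP emission channels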
SENP7 inh = SENP7 protease inhibition; Q9BQF6; recombinant SENP7, Z-RLRGG-aminoluciferin luminescence, 40 min; inhibition, % at 5 µM; hit rate 1.5% among 330,000; AID 434973;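 active = inhibition above about 50% at the single test dose, limit read from the data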
SENP8 block-1 = inhibitors of human SENP8 protease | Q96LD8 | hit rate 0.64% among 360,000 | inhibition, % at 20 µM | recombinant SENP8, Nedd8 substrate fluorescence; in the data active = inhibition mostly above about 40%, no sharp cut-off; inactive = mostly below about 27%
Target sequence (Q96LD8 whole entry, looked up): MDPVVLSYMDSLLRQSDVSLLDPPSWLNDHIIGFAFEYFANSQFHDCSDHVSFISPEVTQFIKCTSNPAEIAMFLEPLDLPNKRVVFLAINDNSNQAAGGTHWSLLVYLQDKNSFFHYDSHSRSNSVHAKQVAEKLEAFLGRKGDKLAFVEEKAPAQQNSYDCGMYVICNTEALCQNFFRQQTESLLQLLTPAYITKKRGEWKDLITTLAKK
SENP8 block-2 = SENP8 protease inhibition; Q96LD8; purified SENP8, Z-RLRGG-aminoluciferin cleavage, luminescence; inhibition, % at 10 µM; hit rate 1.2% among 330,000; AID 2540; in the data active = inhibition above about 50%
SENP8 conf = human SENP8 inhibition, confirmed; shares compounds with SENP7 inh; Recombinant SENP8, Z-RLRGG-aminoluciferin luminescence, 60 min; inhibition, % at 12.5 µM; hit rate 40% among 6,200; AID 488912;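 active = mean inhibition across replicates above about 50%, limit read from the data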
SENP6 confirm = human SENP6 inhibition, confirmed. AID 488915. inhibition, % at 12.5 µM. hit rate 58% among 6,200. recombinant SENP6, Z-RLRGG-aminoluciferin luminescence. shares compounds with SENP7 inh
SENP7 conf = confirmation of human SENP7 protease inhibitors; shares compounds with SENP7 inh; recombinant SENP7, Z-RLRGG-aminoluciferin luminescence, 40 min; inhibition, % at 12.5 µM; hit rate 69% among 6,200
Casp3 select = caspase-3 inhibition (SENP selectivity assay); shares compounds with SENP7 inh; purified caspase-3, Z-DEVD-aminoluciferin luminescence, 60 min; inhibition, % at 12.5 µM; hit rate 60% among 6,200;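 active = mean inhibition above about 50%, limit read from the data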
Target sequence (P42574 28-227 limits assumed): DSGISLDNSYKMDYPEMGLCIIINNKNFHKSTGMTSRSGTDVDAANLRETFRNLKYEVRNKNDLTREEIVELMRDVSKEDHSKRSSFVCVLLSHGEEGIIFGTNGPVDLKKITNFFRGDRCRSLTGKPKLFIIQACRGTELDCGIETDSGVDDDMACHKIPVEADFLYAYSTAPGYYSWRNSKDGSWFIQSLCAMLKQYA
SENP luc ctr = luminescence interference (SENP counter-screen); shares compounds with SENP7 inh; Pre-incubated SENP8/Z-RLRGG-aminoluciferin, luciferase luminescence interference; inhibition, % at 12.5 µM; hit rate 39% among 6,200; AID 488919;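 active = mean inhibition above about 50% when retested at one dose, limit read from the data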
Each line names hits and unclear results; the compound was inactive in the other large screens (follow-up assays come after a bar, where shown). Hits are enriched below; roughly 2.5% of the tested compounds scored in any of these assays.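 The calls were made as follows, unless noted: active = mean inhibition above about 50% in the one-dose retest (limit read from the data); inactive = the rest.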

O=C(O)c1ccccc1CSc1nc2ccccc2o1	SENP6 block 84.6, SENP7 inh 61.7, SENP8 block-2 56.7 | SENP8 conf 77.0 | SENP6 confirm 74.8 | SENP7 conf 91.1 | Casp3 select 90.1 | SENP luc ctr 81.0
COc1ccc(O)c(-c2cc(-c3ccccc3Cl)[nH]n2)c1	none
Nc1[nH]n(-c2ccccc2)c(=O)c1N=Nc1ccccc1[N+](=O)[O-]	SENP7 inh 61.4 | SENP8 conf inactive | SENP6 confirm inactive | SENP7 conf inactive | Casp3 select inactive | SENP luc ctr inactive
COC(=O)c1c(NC(=O)c2ccco2)sc2c1CCC2	none
CCCCNC(=O)c1nc(C2CCNCC2)oc1-c1ccccc1	none (no result: SENP6 block, SENP7 inh, SENP8 block-2)
O=C1NC(=O)/C(=C\c2ccc(Br)o2)S1	SENP6 block 55 | SENP8 conf 56 | SENP6 confirm 51 | SENP7 conf 62 | Casp3 select 52 | SENP luc ctr inactive
CCOC(=O)CSC1=NC(=O)/C(=C\c2ccc(OC(C)=O)cc2)S1	SENP6 block 72, SENP7 inh 78 | SENP8 conf 57 | SENP6 confirm 52 | SENP7 conf 73 | Casp3 select inactive | SENP luc ctr 77
c1ccc2sc(NN=C3CCCCCC3)nc2c1	SENP6 block 91, SENP7 inh 83, SENP8 block-2 81 | SENP8 conf 89 | SENP6 confirm 94 | SENP7 conf 101 | Casp3 select 87 | SENP luc ctr 54
CCc1nn(C)c(N)c1C	none
CCOc1ccc(OCCSc2nc(C)cc(=O)[nH]2)cc1	SENP6 block 66.0, SENP7 inh 50.6, SENP8 block-2 70.4 | SENP8 conf inactive | SENP6 confirm 72.4 | SENP7 conf 61.1 | Casp3 select 78.6 | SENP luc ctr inactive
COc1ccc(C2=NN(S(C)(=O)=O)C(c3cccs3)C2)cc1 (stereo not drawn)	none
Cc1cccnc1NC(=S)NC(=O)c1oc2ccccc2c1C	SENP6 block 79 | SENP8 conf inactive | SENP6 confirm inactive | SENP7 conf inactive | Casp3 select inactive | SENP luc ctr inactive
O=[N+]([O-])c1ccc(N=Nc2ccc(O)cc2O)cc1	SENP6 block 97, SENP7 inh 98, SENP8 block-2 96 | SENP8 conf 100 | SENP6 confirm 101 | SENP7 conf 104 | Casp3 select 99 | SENP luc ctr 99
O=C(O)c1cc(N2CCOCC2)nc2ccccc12	none
Cn1c(C(=O)O)cc2cc(Oc3ccccc3)ccc21	SENP6 block 80, SENP8 block-2 64 | SENP8 conf inactive | SENP6 confirm 66 | SENP7 conf 82 | Casp3 select 71 | SENP luc ctr 72
O=C(Nc1cccs1)Nc1ccccc1Br	SENP6 block 50.1 | SENP8 conf inactive | SENP6 confirm inactive | SENP7 conf 74.8 | Casp3 select inactive | SENP luc ctr inactive
O=C(Nc1ccc(C(=O)N2CCOCC2)cc1)c1cccc(Br)c1	none
COc1ccccc1Nc1c([N+](=O)[O-])cc(C)cc1[N+](=O)[O-]	none
COc1ccc(/C=N/n2nnnc2N)c(OC)c1	none
O=S(=O)(c1ccccc1)N(CC(O)CN1CCOCC1)c1ccccc1 (stereo not drawn)	SENP8 block-2 76.8 | SENP8 conf inactive | SENP6 confirm inactive | SENP7 conf inactive | Casp3 select inactive | SENP luc ctr inactive
O=C(/C=C/Nc1ccc(Oc2ccccc2)cc1)c1ccco1	SENP6 block 95, SENP7 inh 98, SENP8 block-2 95 | SENP8 conf inactive | SENP6 confirm 98 | SENP7 conf 102 | Casp3 select 95 | SENP luc ctr inactive
COc1ccccc1N1CCN(C2CCCN(C(=O)CCc3c(C)noc3C)C2)CC1 (stereo not drawn)	none
O=C(NNC(=O)c1cc2ccccc2oc1=O)c1ccccc1[N+](=O)[O-]	none
CC(C)=NOC(=O)c1ccc(-c2ccccc2)cc1	SENP6 block 77, SENP7 inh 72, SENP8 block-2 58 | SENP8 conf 75 | SENP6 confirm 76 | SENP7 conf 90 | Casp3 select 71 | SENP luc ctr 67
COc1ccccc1C(=O)NC(=O)Nc1cccc(Cl)c1	SENP6 block 79.4, SENP7 inh 85.4, SENP8 block-2 81.6 | SENP8 conf inactive | SENP6 confirm inactive | SENP7 conf inactive | Casp3 select inactive | SENP luc ctr inactive
CCC(C)(C)NC(=O)CN(Cc1ccc(OC)cc1)C(=O)CCC(=O)Nc1nccs1	none
O=C(Nc1scc(-c2ccc(Br)cc2)c1C(=O)O)c1ccccc1F	SENP6 block 88.0, SENP8 block-2 86.6 | SENP8 conf 86.6 | SENP6 confirm 86.0 | SENP7 conf 67.6 | Casp3 select 76.8 | SENP luc ctr inactive
Cc1ccc(SCc2nc3ccccc3[nH]2)cc1	SENP6 block 57 | SENP8 conf 51 | SENP6 confirm inactive | SENP7 conf 76 | Casp3 select 64 | SENP luc ctr 56
CCCCNC(=O)C1(C)CCN1C(=O)c1cc(C)n(C(C)(C)C)n1 (stereo not drawn)	none (no result: SENP6 block, SENP7 inh, SENP8 block-2)
CC(C)N(Cc1ccccc1)C(=O)CN1C(=O)NC2(CCCC2)C1=O	none
O=C(Nc1ccncc1)C1COc2ccccc2O1 (stereo not drawn)	none
Cc1cccc(N=Cc2c(O)cc(C)oc2=O)c1	none
O=C(O/N=C1\CCCc2ccccc21)c1ccc(F)cc1	SENP6 block 78, SENP7 inh 95, SENP8 block-2 72 | SENP8 conf inactive | SENP6 confirm 55 | SENP7 conf inactive | Casp3 select inactive | SENP luc ctr inactive
CCOc1ccc(CC(=O)N/N=C/c2sccc2C)cc1	none
c1cnc2c(OCc3nc4ccccc4[nH]3)cccc2c1	none
CCOc1ccc(/C=C2\SC(=S)N(CCC(=O)O)C2=O)cc1	SENP6 block 98.6, SENP7 inh 59.9, SENP8 block-2 96.7 | SENP8 conf 97.4 | SENP6 confirm 99.8 | SENP7 conf 102.7 | Casp3 select inactive | SENP luc ctr 92.4
O=C(O)c1cccc(N2C(=O)c3ccc(Oc4ccc(Cl)cc4)cc3C2=O)c1	none
